# Source: ChEMBL document CHEMBL5724801, “EUbOPEN Chemogenomics Library - Multiplex” (2024)
# Where “and” joins values, the source holds several entries; their conditions need not be identical. Equal entries are not always repeated.
# Test system: HEK-293T
# Assay: Multiplex assay against HEK293T
# Assay type: toxicity, cell-based
# Details: human, 12 h, 1 µM, compound concentration 1 uM
# Outline: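 Values for tubulin, mitochondrial-mass and membrane-permeability phenotypes are per cents of cells with healthy nuclei. These cells were identified by CellPathfinder machine-learning gating of live cells that had been stained at seeding with Hoechst33342, BioTracker Green Microtubule Cytoskeleton Dye, MitoTracker Red and Annexin V Alexa Fluor 680 and imaged on a CQ1 microscope at 37°C and 5% CO2 after compound addition. The gating first set Hoechst high-intensity objects apart from normal cells, then split normal cells into healthy, pyknosed or fragmented nuclei, and pyknosed cells into mitotic or apoptotic.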
Compound,Population Apoptotic (%),Population Fragmented Nuclei (%),Population Hoechst High Intensity Objects (%),Population Membrane Permeable-Phenotype (%),Population Mitochondria Different-Phenotype (%),Population Mitotic Cells (%),Population Normal (%),Population Pyknosed Nuclei (%),Total Cell Count,Population Healthy Nuclei (%)
COCCNc1cc(NC(=O)N2CCCc3cc(CN4CCOCC4=O)c(C=O)nc32)ncc1C#N,8.39% and 10.83%,1.89% and 2%,0% and 0.66%,0.45% and 0%,40% and 29.63%,91.61% and 89.17%,100% and 99.34%,38.65% and 80%,370 and 151,
O=C(Nc1cc(C(F)(F)F)cc(C(F)(F)F)c1)c1cc(Cl)ccc1O [IMD-0354],4.35% and 3.39%,2.35% and 2.03%,0.58% and 0%,0.68% and 0%,,95.65% and 96.61%,99.42% and 100%,54.12% and 79.73%,342 and 148,43.53% and 18.24%
CC(C)C[C@H](NC(=O)c1cc2ccccc2s1)C(=O)N1CCN(C(=O)[C@H](CO)NS(=O)(=O)c2ccc(Cl)cc2Cl)CC1,10.07% and 13.45%,3.47% and 8.64%,0.31% and 0%,1.8% and 0%,37.13% and 31.03%,89.93% and 86.55%,99.69% and 100%,43.85% and 73.46%,318 and 162,52.68% and 17.9%
O=C(Nc1ccccc1Br)N[C@@H]1CCN(c2ccc(C(F)(F)F)cn2)C1 [SB-705498],7.52% and 7.03%,0.88% and 1.23%,0.29% and 0%,0.99% and 0%,31.53% and 18.75%,92.48% and 92.97%,99.71% and 100%,39.23% and 79.01%,340 and 162,

# Same assay, conditions: human, 12 h, 1 µM, compound concentration 1 uM
row,Compound,Population Tubulin-Different-Phenotype (%)
1,CC(C)C[C@H](NC(=O)c1cc2ccccc2s1)C(=O)N1CCN(C(=O)[C@H](CO)NS(=O)(=O)c2ccc(Cl)cc2Cl)CC1,16.17% and 48.28%

# Same assay, conditions: human, 12 h, 10 µM, compound concentration 10 uM
Compound,Population Apoptotic (%),Population Fragmented Nuclei (%),Population Hoechst High Intensity Objects (%),Population Membrane Permeable-Phenotype (%),Population Mitochondria Different-Phenotype (%),Population Mitotic Cells (%),Population Normal (%),Population Pyknosed Nuclei (%),Population Tubulin-Different-Phenotype (%),Total Cell Count
COCCNc1cc(NC(=O)N2CCCc3cc(CN4CCOCC4=O)c(C=O)nc32)ncc1C#N,13.28% and 9.24%,3.21% and 5.33%,0.71% and 0%,0.7% and 4.35%,34.27% and 17.39%,86.72% and 90.76%,99.29% and 100%,45.71% and 79.33%,22.38% and 30.43%,282 and 150
O=C(Nc1cc(C(F)(F)F)cc(C(F)(F)F)c1)c1cc(Cl)ccc1O [IMD-0354],8.89% and 5.65%,4.05% and 10.2%,1.33% and 0%,0% and 12.5%,,91.11% and 94.35%,98.67% and 100%,81.08% and 84.35%,0%,225 and 147
CC(C)C[C@H](NC(=O)c1cc2ccccc2s1)C(=O)N1CCN(C(=O)[C@H](CO)NS(=O)(=O)c2ccc(Cl)cc2Cl)CC1,19.05% and 16.13%,2.43% and 2.16%,0.69% and 0%,0.88% and 0%,,80.95% and 83.87%,99.31% and 100%,58.33% and 89.21%,87.61% and 58.33%,290 and 139
O=C(Nc1ccccc1Br)N[C@@H]1CCN(c2ccc(C(F)(F)F)cn2)C1 [SB-705498],12.68% and 20.16%,2.69% and 4.05%,1.52% and 0%,0.9% and 7.69%,31.53% and 23.08%,87.32% and 79.84%,98.48% and 100%,54.62% and 87.16%,17.12% and 46.15%,264 and 148

# Same assay, conditions: human, 12 h, 10 µM, compound concentration 10 uM
row,Compound,Population Healthy Nuclei (%)
1,O=C(Nc1cc(C(F)(F)F)cc(C(F)(F)F)c1)c1cc(Cl)ccc1O [IMD-0354],14.86% and 5.44%

# Same assay, conditions: human, 24 h, 1 µM, compound concentration 1 uM
Compound,Population Apoptotic (%),Population Fragmented Nuclei (%),Population Hoechst High Intensity Objects (%),Population Membrane Permeable-Phenotype (%),Population Mitochondria Different-Phenotype (%),Population Mitotic Cells (%),Population Normal (%),Population Pyknosed Nuclei (%),Population Healthy Nuclei (%),Population Tubulin-Different-Phenotype (%)
COCCNc1cc(NC(=O)N2CCCc3cc(CN4CCOCC4=O)c(C=O)nc32)ncc1C#N,12.59% and 11.28%,1.33% and 4.05%,0%,1.6% and 0%,19.15% and 9.09%,87.41% and 88.72%,100%,27.19% and 76.88%,,
O=C(Nc1cc(C(F)(F)F)cc(C(F)(F)F)c1)c1cc(Cl)ccc1O [IMD-0354],6.35% and 10.83%,1.67% and 0%,0.48% and 0%,2.8% and 4.88%,4.9% and 4.88%,93.65% and 89.17%,99.52% and 100%,30.07% and 74.53%,68.26% and 25.47%,6.99% and 2.44%
CC(C)C[C@H](NC(=O)c1cc2ccccc2s1)C(=O)N1CCN(C(=O)[C@H](CO)NS(=O)(=O)c2ccc(Cl)cc2Cl)CC1,16.78% and 26.05%,1.48% and 4.6%,0%,2.83% and 2.13%,27.67% and 38.3%,83.22% and 73.95%,100%,31.43% and 68.39%,67.09% and 27.01%,38.68% and 19.15%
O=C(Nc1ccccc1Br)N[C@@H]1CCN(c2ccc(C(F)(F)F)cn2)C1 [SB-705498],16.92% and 17.07%,1.6% and 1.17%,0.18% and 0%,2.37% and 2.17%,11.37% and 2.17%,83.08% and 82.93%,99.82% and 100%,,75.22% and 26.9%,10.9% and 6.52%

# Same assay, conditions: human, 24 h, 1 µM, compound concentration 1 uM
row,Compound,Total Cell Count
1,O=C(Nc1cc(C(F)(F)F)cc(C(F)(F)F)c1)c1cc(Cl)ccc1O [IMD-0354],421 and 161
2,CC(C)C[C@H](NC(=O)c1cc2ccccc2s1)C(=O)N1CCN(C(=O)[C@H](CO)NS(=O)(=O)c2ccc(Cl)cc2Cl)CC1,474 and 174

# Same assay, conditions: human, 24 h, 10 µM, compound concentration 10 uM
Compound,Population Apoptotic (%),Population Fragmented Nuclei (%),Population Healthy Nuclei (%),Population Hoechst High Intensity Objects (%),Population Membrane Permeable-Phenotype (%),Population Mitochondria Different-Phenotype (%),Population Mitotic Cells (%),Population Normal (%),Population Pyknosed Nuclei (%),Population Tubulin-Different-Phenotype (%)
COCCNc1cc(NC(=O)N2CCCc3cc(CN4CCOCC4=O)c(C=O)nc32)ncc1C#N,27.05% and 20.97%,2.91% and 3.95%,67.48% and 25.99%,0.24% and 0%,1.44% and 0%,24.82% and 19.57%,72.95% and 79.03%,99.76% and 100%,29.61% and 70.06%,39.21% and 21.74%
O=C(Nc1cc(C(F)(F)F)cc(C(F)(F)F)c1)c1cc(Cl)ccc1O [IMD-0354],5.52% and 6.29%,3.57% and 12.35%,,0.88% and 0%,5.71% and 0%,5.71% and 0%,94.48% and 93.71%,99.12% and 100%,80.8% and 84.12%,5.71% and 16.67%
CC(C)C[C@H](NC(=O)c1cc2ccccc2s1)C(=O)N1CCN(C(=O)[C@H](CO)NS(=O)(=O)c2ccc(Cl)cc2Cl)CC1,47.8% and 42.62%,3.25% and 4.03%,,0.65% and 0%,0% and 4.76%,74.82% and 42.86%,52.2% and 57.38%,99.35% and 100%,51.62% and 81.88%,100% and 90.48%
O=C(Nc1ccccc1Br)N[C@@H]1CCN(c2ccc(C(F)(F)F)cn2)C1 [SB-705498],24.63% and 21.09%,1.27% and 4.24%,,0%,0%,24.71% and 20%,75.37% and 78.91%,100%,34.01% and 77.58%,37.65% and 16.67%

# Same assay, conditions: human, 24 h, 10 µM, compound concentration 10 uM
row,Compound,Total Cell Count
1,COCCNc1cc(NC(=O)N2CCCc3cc(CN4CCOCC4=O)c(C=O)nc32)ncc1C#N,413 and 177
2,O=C(Nc1cc(C(F)(F)F)cc(C(F)(F)F)c1)c1cc(Cl)ccc1O [IMD-0354],226 and 170
3,CC(C)C[C@H](NC(=O)c1cc2ccccc2s1)C(=O)N1CCN(C(=O)[C@H](CO)NS(=O)(=O)c2ccc(Cl)cc2Cl)CC1,310 and 149
4,O=C(Nc1ccccc1Br)N[C@@H]1CCN(c2ccc(C(F)(F)F)cn2)C1 [SB-705498],394 and 165

# Same assay, conditions: human, 48 h, 1 µM, compound concentration 1 uM
Compound,Population Apoptotic (%),Population Fragmented Nuclei (%),Population Healthy Nuclei (%),Population Hoechst High Intensity Objects (%),Population Membrane Permeable-Phenotype (%),Population Mitochondria Different-Phenotype (%),Population Mitotic Cells (%),Population Normal (%),Population Pyknosed Nuclei (%)
COCCNc1cc(NC(=O)N2CCCc3cc(CN4CCOCC4=O)c(C=O)nc32)ncc1C#N,7.19% and 11.39%,2.68% and 2.4%,85.58% and 59.62%,0%,6% and 3.23%,14.96% and 30.65%,92.81% and 88.61%,100%,
O=C(Nc1cc(C(F)(F)F)cc(C(F)(F)F)c1)c1cc(Cl)ccc1O [IMD-0354],6.21% and 4.35%,1.53% and 0.99%,78.27% and 53.69%,0%,16.37% and 6.42%,2.49% and 3.67%,93.79% and 95.65%,100%,20.19% and 45.32%
CC(C)C[C@H](NC(=O)c1cc2ccccc2s1)C(=O)N1CCN(C(=O)[C@H](CO)NS(=O)(=O)c2ccc(Cl)cc2Cl)CC1,11.27% and 26%,1.67% and 1.87%,84.35% and 51.4%,0.1% and 0.47%,6.07% and 4.55%,35.82% and 54.55%,88.73% and 74%,99.9% and 99.53%,
O=C(Nc1ccccc1Br)N[C@@H]1CCN(c2ccc(C(F)(F)F)cn2)C1 [SB-705498],9.6% and 17.81%,2.88% and 0.56%,86.22% and 58.66%,0%,6.98% and 0.95%,12.34% and 27.62%,90.4% and 82.19%,100%,

# Same assay, conditions: human, 48 h, 10 µM, compound concentration 10 uM
Compound,Population Apoptotic (%),Population Fragmented Nuclei (%),Population Healthy Nuclei (%),Population Hoechst High Intensity Objects (%),Population Membrane Permeable-Phenotype (%),Population Mitochondria Different-Phenotype (%),Population Mitotic Cells (%),Population Normal (%),Population Pyknosed Nuclei (%),Total Cell Count
COCCNc1cc(NC(=O)N2CCCc3cc(CN4CCOCC4=O)c(C=O)nc32)ncc1C#N,11.67% and 18.75%,2.84% and 5.15%,81.65% and 53.65%,0%,4.91% and 4%,35.13% and 34.4%,88.33% and 81.25%,100%,15.5% and 41.2%,
O=C(Nc1cc(C(F)(F)F)cc(C(F)(F)F)c1)c1cc(Cl)ccc1O [IMD-0354],5.97% and 5.04%,3.97% and 7.69%,16.27% and 10.06%,0.79% and 0%,12.2% and 5.88%,21.95% and 11.76%,94.03% and 94.96%,99.21% and 100%,79.76% and 82.25%,254 and 169
CC(C)C[C@H](NC(=O)c1cc2ccccc2s1)C(=O)N1CCN(C(=O)[C@H](CO)NS(=O)(=O)c2ccc(Cl)cc2Cl)CC1,55.17% and 79.57%,2.27% and 2.56%,64.87% and 37.82%,0.28% and 0%,1.31% and 1.69%,97.38% and 91.53%,44.83% and 20.43%,99.72% and 100%,32.86% and 59.62%,354 and 156
O=C(Nc1ccccc1Br)N[C@@H]1CCN(c2ccc(C(F)(F)F)cn2)C1 [SB-705498],,1.84% and 0.57%,83.54% and 53.41%,0%,4.13% and 5.32%,29.2% and 45.74%,95.28% and 80.25%,100%,,

# Same assay, conditions: human, 48 h, 10 µM, compound concentration 10 uM
row,Compound,Population Tubulin-Different-Phenotype (%)
1,CC(C)C[C@H](NC(=O)c1cc2ccccc2s1)C(=O)N1CCN(C(=O)[C@H](CO)NS(=O)(=O)c2ccc(Cl)cc2Cl)CC1,94.32% and 98.31%
